Data on 2 compounds can be found in ChEMBL document CHEMBL1125212, “Dual-action cephalosporins: cephalosporin 3'-quinolone carbamates” (J Med Chem, 1991).

In brackets after ≈: the same amount, converted by molar mass.

In one test the test system is Micrococcus luteus. Put plainly: The compound was tested in vitro for minimum inhibitory concentration against Micrococcus luteus ATCC 9341. In kind it is functional. The gist of the method:
(§1)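 Agar dilution on Mueller-Hinton agar using 2-fold serial dilutions, giving final 128 to 0.0156 μg/mL (extended to 0.000977 μg/mL where needed). Inoculum was overnight broth culture diluted 100-fold, about 3×10^4 CFU/spot, applied by replicator. MIC read after overnight incubation at 36 °C.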

Test [1] is filed under the species Mus musculus. The test is described as follows: (§2) Effective dose against mouse infected with Pseudomonas aeruginosa 8780 (LDs-240). In kind it is functional. An outline of the steps:
(§3)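 CD1 Swiss albino mice (18-20 g) infected intraperitoneally with 0.5 mL of diluted bacterial suspension. Challenge expressed as a multiple of LD50. Drug given subcutaneously at the dorsal neck base within 5 min of infection (1.0 mL), with a second treatment 3 h after infection. Dose range 250 to 0.05 mg/kg. Six mice per group. ED50 by the Reed-Muench method.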

The test system of test [2] is Pseudomonas aeruginosa. The test is described as follows: The compound was tested in vitro for minimum inhibitory concentration against Pseudomonas aeruginosa 8780. In kind it is functional. An outline of the steps:
as §1

Test [3] deals with Streptococcus pneumoniae. The test is described as follows: The compound was tested in vitro for minimum inhibitory concentration against Streptococcus pneumoniae 6301. In kind it is functional. The gist of the method: (§4)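 Streptococci tested by agar dilution on brain heart infusion agar with 20 units/mL bovine liver catalase. Final drug range 128 to 0.0156 μg/mL by 2-fold steps, extended to 0.000977 μg/mL when required. Inoculum about 3×10^4 CFU/spot from overnight broth diluted 100-fold. MIC after overnight incubation at 36 °C.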

In test [4] the test system is Staphylococcus aureus. Put plainly: The compound was tested in vitro for minimum inhibitory concentration against Staphylococcus aureus smith. Format: functional. The gist of the method:
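Agar dilution MIC on Mueller-Hinton agar. Compounds were serially diluted 2-fold in water; final agar concentrations ran from 128 to 0.0156 μg/mL, extended to 0.000977 μg/mL for very active compounds. Spots were inoculated by replicator with overnight broth cultures diluted 100-fold, about 3×10^4 CFU/spot. MIC was read after overnight incubation at 36 °C.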

For another test, the system named is Enterobacter cloacae. Put plainly: The compound was tested in vitro for minimum inhibitory concentration against Enterobacter cloacae P99. In kind it is functional.
Test [5] relates to Staphylococcus aureus. Put plainly: The compound was tested in vitro for minimum inhibitory concentration against Staphylococcus aureus 67-0. In kind it is functional. The gist of the method:
as §1

The subject of test [6] is Staphylococcus aureus. Put plainly: The compound was tested in vitro for minimum inhibitory concentration against Staphylococcus aureus 753. Format: functional, staphylococcus aureus smith. An outline of the steps: as §1
Test [7] has as its system Escherichia coli. The test is described as follows: The compound was tested in vitro for minimum inhibitory concentration against Escherichia coli TEM-1. Format: functional. The gist of the method: as §1
For test [8], the species on record is Mus musculus. The test is described as follows: Effective dose against mouse infected with Staphylococcus aureus 753 (MR) (LDs-6). In kind it is functional. An outline of the steps: (§5)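 Mouse protection test in CD1 Swiss albino mice (18-20 g) given an intraperitoneal challenge (0.5 mL of diluted culture), expressed as a multiple of LD50. A single subcutaneous dose of 1.0 mL test solution was given at the dorsal neck base within 5 min of infection. Dose range 250 to 0.05 mg/kg. Six mice per group. ED50 (protective dose) by Reed-Muench.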

The test system of the next test is Serratia marcescens. The test is described as follows: The compound was tested in vitro for minimum inhibitory concentration against Serratia marcescens 1071. Format: functional. The gist of the method: as §1
The test system of test [9] is Escherichia coli. Put plainly: Minimum inhibitory concentration for inhibition of [14C]- Pen G binding to Escherichia coli UB1005. In kind it is functional. The gist of the method:
(§6)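 Membranes from sonicated E. coli UB1005 were solubilized. Binding to penicillin-binding proteins was measured as inhibition of [14C]penicillin G binding.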

The test system of test [10] is Escherichia coli. Put plainly: The compound was evaluated for the inhibition of [14C]- Pen G binding to Escherichia coli UB1005 penicillin-binding protein 1b 90 kDa. An outline of the steps: as §6
The subject of the next test is Klebsiella pneumoniae. Put plainly: The compound was tested in vitro for minimum inhibitory concentration against Klebsiella pneumoniae A. In kind it is functional. The gist of the method: as §1
In another test the test system is Enterococcus faecalis. Put plainly: The compound was tested in vitro for minimum inhibitory concentration against Enterococcus faecalis ATCC 29212. In kind it is functional. The gist of the method: as §1
For another test, the system named is Proteus mirabilis. The test is described as follows: The compound was tested in vitro for minimum inhibitory concentration against Proteus mirabilis 90. In kind it is functional. An outline of the steps:
(§7)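 Proteus MICs by agar dilution on Mueller-Hinton medium containing 3% agar. Serial 2-fold dilutions gave final 128 to 0.0156 μg/mL (further to 0.000977 μg/mL). Inoculum was overnight broth diluted 100-fold, about 3×10^4 CFU/spot. Plates read after overnight incubation at 36 °C.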

The test system of test [11] is Escherichia coli. Put plainly: The compound was tested in vitro for minimum inhibitory concentration against Escherichia coli 257. In kind it is functional. The gist of the method:
as §1

Test [12] relates to Pseudomonas aeruginosa. The test is described as follows: The compound was tested in vitro for minimum inhibitory concentration against Pseudomonas aeruginosa 18S/H. In kind it is functional. The gist of the method:
as §1

The subject of test [13] is Escherichia coli. Put plainly: The compound was evaluated for the inhibition of [14C]- Pen G binding to Escherichia coli UB1005 penicillin-binding protein 2 66 kDa. An outline of the steps:
as §6

Test [14] concerns Escherichia coli. The test is described as follows: The compound was tested in vitro for minimum inhibitory concentration against Escherichia coli ATCC 25922. Format: functional. The gist of the method: as §1
The next test has as its system Proteus vulgaris. The test is described as follows: The compound was tested in vitro for minimum inhibitory concentration against Proteus vulgaris 1028 BC. In kind it is functional. The gist of the method: as §7
In test [15] the test system is Escherichia coli. Put plainly: The compound was evaluated for the inhibition of [14C]- Pen G binding to Escherichia coli UB1005 penicillin-binding protein 1a 90 kDa. The gist of the method: as §6
The subject of test [16] is Escherichia coli. Put plainly: The compound was evaluated for the inhibition of [14C]- Pen G binding to Escherichia coli UB1005 penicillin-binding protein 3 60 kDa. An outline of the steps:
as §6

In a further test the test system is Citrobacter freundii. Put plainly: The compound was tested in vitro for minimum inhibitory concentration against Citrobacter Freundii BS-16. Format: functional. An outline of the steps: as §1
Test [17] is filed under the species Mus musculus. Put plainly: (§8) Effective dose against mouse infected with Streptococcus pneumoniae 6301(LDs-5623). Format: functional. An outline of the steps: as §5
The test system of a further test is Streptococcus pyogenes. The test is described as follows: The compound was tested in vitro for minimum inhibitory concentration against Streptococcus pyogenes. In kind it is functional. The gist of the method: as §4
Test [18] has as its system Pseudomonas aeruginosa. The test is described as §2. In kind it is functional. The gist of the method: as §3
The test system of test [19] is Escherichia coli. The test is described as follows: Inhibitory activity on replicative DNA biosynthesis in Escherichia coli H560 (permeabilised cells). Format: functional, organism-based. An outline of the steps:
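E. coli H560 cells permeabilized with toluene. ATP-dependent incorporation of [3H]thymidine into trichloroacetic acid-insoluble material was measured. IC50 taken as the concentration giving 50% inhibition.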

Test [20] has as its system Staphylococcus aureus. The test is described as follows: animal or person. The settings on record: in Mus musculus.
Test [21] has as its system Streptococcus pneumoniae. Described as §8. In kind it is functional. The gist of the method: as §5

Take `CO/N=C(\C(=O)N[C@@H]1C(=O)N2C(C(=O)O)=C(COC(C)=O)CS[C@H]12)c1csc(N)n1` [CEFOTAXIME]: the MIC is 0.031 µg/mL (≈ 0.0681 µM) with Micrococcus luteus; 16 µg/mL (≈ 35.1 µM) against Pseudomonas aeruginosa [2]; < 0.016 µg/mL in the test on Streptococcus pneumoniae [3]; 2 µg/mL (≈ 4.39 µM) with Staphylococcus aureus [4]; 64 µg/mL (≈ 141 µM) in the test on Enterobacter cloacae; > 128 µg/mL against Staphylococcus aureus [5]. In addition, the MIC in the test on Staphylococcus aureus [6] is > 128 µg/mL; in the test on Escherichia coli [7] it was 0.063 µg/mL (≈ 0.138 µM); with Serratia marcescens it was 32 µg/mL (≈ 70.3 µM); against Escherichia coli [9] it was 0.06 µg/mL (≈ 0.132 µM); with Klebsiella pneumoniae, 0.031 µg/mL (≈ 0.0681 µM); against Enterococcus faecalis, 0.25 µg/mL (≈ 0.549 µM). Moreover, the MIC with Proteus mirabilis was < 0.016 µg/mL; against Escherichia coli [11] it was 0.031 µg/mL (≈ 0.0681 µM); in the test with Pseudomonas aeruginosa [12] it was 128 µg/mL (≈ 281 µM); against Escherichia coli [14], 0.063 µg/mL (≈ 0.138 µM); against Proteus vulgaris, > 128 µg/mL; in the test on Citrobacter freundii it was 32 µg/mL (≈ 70.3 µM). Also, the MIC in the test on Streptococcus pyogenes was < 0.016 µg/mL. In addition, the values for the ED50 in the test filed under Mus musculus [1], in the test filed under Mus musculus [8] and in the test listed under Mus musculus [17] were > 100 mg/kg, > 100 mg/kg and 15 mg/kg, respectively. Further, the Inhibitory concentration is 0.5 µg/mL in the test on Escherichia coli [10], 100 µg/mL with Escherichia coli [13], < 0.1 µg/mL with Escherichia coli [15] and < 0.1 µg/mL in the test on Escherichia coli [16].
Turning to `O=C(O)c1cn(C2CC2)c2cc(N3CCNCC3)c(F)cc2c1=O` [CIPROFLOXACIN], the MIC turned out to be 2 µg/mL (≈ 6.04 µM) against Micrococcus luteus; 1 µg/mL (≈ 3.02 µM) in the test on Streptococcus pneumoniae [3]; 0.5 µg/mL (≈ 1.51 µM) against Staphylococcus aureus [5]; 0.25 µg/mL (≈ 0.754 µM) in the test on Staphylococcus aureus [6]; 0.063 µg/mL (≈ 0.19 µM) in the test on Serratia marcescens; 0.25 µg/mL (≈ 0.754 µM) against Klebsiella pneumoniae. Besides, the minimum inhibitory concentration (MIC) in the test on Enterococcus faecalis worked out at 1 µg/mL (≈ 3.02 µM); in the test on Proteus mirabilis, 0.063 µg/mL (≈ 0.19 µM); in the test with Proteus vulgaris it was 0.016 µg/mL (≈ 0.0483 µM); against Citrobacter freundii, 0.031 µg/mL (≈ 0.0936 µM); against Streptococcus pyogenes, 0.5 µg/mL (≈ 1.51 µM). Further, the ED50 is 3 mg/kg in the test with Pseudomonas aeruginosa [18], 2 mg/kg with Staphylococcus aureus [20] and > 50 mg/kg in the test on Streptococcus pneumoniae [21]. This compound had an IC50 with Escherichia coli [19] of 0.3 µg/mL (≈ 0.905 µM).
